Laboratory results published in ChEMBL document CHEMBL1125436, “Anthracene-9,10-diones as potential anticancer agents. Synthesis, DNA-binding, and biological studies on a series of 2,6-disubstituted derivatives” (J Med Chem, 1992).

Legend:
Nucleic Acid [1] = assay: Compound was evaluated for the increase in melting temperature (delta Tm) for calf Thymus DNA on interaction with Ligand at DNAp to ligand ratio 10:1; assay type: functional; settings: Bos taurus
Nucleic Acid [2] = assay: Compound was evaluated for the increase in melting temperature (delta Tm) for calf Thymus DNA on interaction with Ligand at DNAp to ligand ratio 40:1; assay type: functional; settings: Bos taurus
Nucleic Acid [3] = assay: Compound was evaluated for the increase in melting temperature (delta Tm) for calf Thymus DNA on interaction with Ligand at DNAp to ligand ratio 20:1; assay type: functional; settings: Bos taurus
L1210 = assay: In vitro extracellular concentration required to reduce cell population to 50% against L1210 leukemia cells; assay type: functional, cell-based; settings: Mus musculus
Summary of the method: (§1)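 Cells seeded at ca. […] cells mL⁻¹, grown 24 h and counted to confirm log growth, then given compound (acetic acid salt or free base) in aqueous solution. Exposure 2 days for L1210 and Walker 256, 6 days for V79. Surviving cells counted; percent growth inhibition versus untreated controls; value is extracellular concentration giving 50% reduction.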

[4] = In vitro extracellular concentration required to reduce cell population to 50% against Walker 256 (WS) carcinoma cells; assay type: functional, Rattus norvegicus; summary of the method: as §1
[5] = In vitro extracellular concentration required to reduce cell population to 50% against Chinese hamster V79 cells; assay type: functional, cell-based, Cricetulus griseus; summary of the method: as §1
[6] = Estimated pKa value of the compound; assay type: physicochemical
Nucleic Acid [7] = assay: Increase in Melting temperature (delta Tm) for Clostridium perfringens DNA on interaction against ligand (mole ratio of 10:1); assay type: functional
Summary of the method: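 Working DNAP 0.10 mM and ligand 0.01 mM. Absorbance at 260 nm was followed against temperature. Tm was taken at the midpoint of the normalized curve and compared with native DNA; mean of ≥3 determinations.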

Nucleic Acid [8] = assay: Increase in Melting temperature (delta Tm) for Calf thymus DNA on interaction against ligand (mole ratio of 10:1); assay type: functional; settings: Bos taurus
Nucleic Acid [9] = assay: Increase in Melting temperature (delta Tm) for Micrococcus lysodeikticus DNA on interaction against ligand (mole ratio of 10:1); assay type: functional; settings: Micrococcus luteus
Summary of the method: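 M. lysodeikticus DNA (28% A+T) in HNE buffer pH 7.0, dialysed and centrifuged before use; DNAP 0.10 mM with ligand 0.01 mM (10:1). A260 monitored against temperature; Tm at midpoint of normalized curve, ΔTm versus native DNA; mean of at least three determinations.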

Row | SMILES | ΔTm (Nucleic Acid [1]) | ΔTm (Nucleic Acid [2]) | ΔTm (Nucleic Acid [3]) | IC50 (L1210) [µM] | IC50 [4] [µM] | IC50 [5] [µM] | pKa [6] | ΔTm (Nucleic Acid [7]) | ΔTm (Nucleic Acid [8]) | ΔTm (Nucleic Acid [9])
1 | O=C(CN1CCOCC1)Nc1ccc2c(c1)C(=O)c1ccc(NC(=O)CN3CCOCC3)cc1C2=O | 0.5 | 0.5 | 0.5 | > 100 | > 100 | > 100 | 7.4 | – | – | –
2 | O=C(CCN1CCOCC1)Nc1ccc2c(c1)C(=O)c1ccc(NC(=O)CCN3CCOCC3)cc1C2=O | 4.9 | – | 3 | 0.57 | 4.2 | 1.6 | 8 | – | – | –
3 | O=C1c2c(O)ccc(O)c2C(=O)c2c(NCCNCCO)ccc(NCCNCCO)c21 [MITOXANTRONE] | > 15 | – | 7.4 | 0.002 | 0.01 | – | 7.4 | > 26.4 | > 15 | > 11.7
4 | O=C(CCN1CCC(CCO)CC1)Nc1ccc2c(c1)C(=O)c1ccc(NC(=O)CCN3CCC(CCO)CC3)cc1C2=O | > 15 | 4.3 | 8.3 | 2.3 | 5.5 | 3.95 | 10 | – | – | –
5 | O=C(CCN1CCCCC1CCO)Nc1ccc2c(c1)C(=O)c1ccc(NC(=O)CCN3CCCCC3CCO)cc1C2=O (centres undefined) | > 15.3 | 4.1 | 9.2 | 0.28 | 3.6 | 12 | 10 | > 18.5 | > 15.3 | > 14.6
6 | CN1CCN(CC(=O)Nc2ccc3c(c2)C(=O)c2ccc(NC(=O)CN4CCN(C)CC4)cc2C3=O)CC1 | 13.6 | 4.2 | 8.2 | 6.5 | 4.6 | 4.6 | 9.5 | – | – | –
7 | O=C(CN1CCCCC1)Nc1ccc2c(c1)C(=O)c1ccc(NC(=O)CN3CCCCC3)cc1C2=O | 14.3 | – | 8.2 | 76 | > 100 | 30 | 10 | 19 | 14.3 | 18.4
8 | O=C(CCN(CCO)CCO)Nc1ccc2c(c1)C(=O)c1ccc(NC(=O)CCN(CCO)CCO)cc1C2=O | 10.9 | 3.2 | 6.1 | 4.2 | > 100 | 25.5 | 9 | 11.7 | 10.9 | > 15.7
9 | CCN(CC)CC(=O)Nc1ccc2c(c1)C(=O)c1ccc(NC(=O)CN(CC)CC)cc1C2=O | 13.5 | 3.7 | 7.7 | 27 | 19 | 18 | 10 | 16.6 | 13.5 | > 16.6
10 | CCN(CC)CCC(=O)Nc1ccc2c(c1)C(=O)c1ccc(NC(=O)CCN(CC)CC)cc1C2=O | > 15.5 | 3.7 | 7.7 | 0.34 | 2.7 | 2.9 | 10.8 | > 20.5 | > 15.5 | > 18.1
11 | O=C(CCN1CCCCC1)Nc1ccc2c(c1)C(=O)c1ccc(NC(=O)CCN3CCCCC3)cc1C2=O | > 15.3 | 3.7 | 7.3 | 0.19 | 2 | 1.7 | 10.4 | > 18.9 | > 15.3 | > 14.5
12 | O=C(CCN1CCN(CCO)CC1)Nc1ccc2c(c1)C(=O)c1ccc(NC(=O)CCN3CCN(CCO)CC3)cc1C2=O | 7.2 | 2.9 | 4.6 | 4.2 | 6.6 | 19.5 | 9.5 | – | – | –
13 | CN1CCN(CCC(=O)Nc2ccc3c(c2)C(=O)c2ccc(NC(=O)CCN4CCN(C)CC4)cc2C3=O)CC1 | 9.2 | – | 4.4 | 1.7 | 3.1 | 1.8 | 9 | – | – | –
14 | O=C(CCN1CCCCC1CO)Nc1ccc2c(c1)C(=O)c1ccc(NC(=O)CCN3CCCCC3CO)cc1C2=O (centres undefined) | 14.4 | 3.8 | 7.9 | 0.5 | 2.8 | 3.6 | 10 | – | – | –
